Experimental findings from ChEMBL document CHEMBL3525966, “Compartmental and enzyme kinetic modeling to elucidate the biotransformation pathway of a centrally acting antitrypanosomal prodrug” (Drug Metab Dispos, 2013) are described below.

A short description of series [1]: Drug metabolism in sandwich-cultured human hepatocytes assessed as DB829 at 10 uM after 24 hrs of incubation by HPLC-MS/MS analysis. In kind it is ADME, cell-based, Hepatocyte. In a few lines: (§1)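 Sandwich-cultured hepatocytes were used on day 5 (human) or day 4 (rat) and rinsed with warm phenol-red-free DMEM. They were then exposed to 10 µM DB868 (0.1–0.2% DMSO) at 37°C. Medium and methanol/water cell lysates were collected at 0.5, 2, 4 and 24 h. Analytes were quantified by HPLC/MS/MS with deuterated internal standards; protein by Bradford. Replicates: 6 (human) or 4 (rat).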

Series [2] is described as follows: Drug metabolism in sandwich-cultured rat hepatocytes assessed as DB829 at 10 uM after 24 hrs of incubation by HPLC-MS/MS analysis. In kind it is ADME, cell-based, Hepatocyte. The gist of the method:
as §1

Series [3] is described as follows: Drug metabolism in sandwich-cultured human hepatocytes assessed as fold increase in DB829 at 10 uM after 2 hrs of incubation by HPLC-MS/MS analysis. It is filed as ADME, cell-based, Hepatocyte. In a few lines:
as §1

For series [4], the system named is Liver microsome. Briefly: Intrinsic clearance in human liver microsomes assessed as (Z)-N'-hydroxy-6-(5-(5-((Z)-N'-methoxycarbamimidoyl)pyridin-2-yl)furan-2-yl nicotinimidamide formation measured per mg of protein by HPLC-MS/MS analysis. It is filed as ADME. The gist of the method:
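M1 formation kinetics: HLM or RLM (0.5 mg/mL) in phosphate pH 7.4 with MgCl2, DB868 0.1–100 µM, started with 2 mM NADPH. Run 5 min (HLM) or 10 min (RLM) under initial-rate conditions (<20% consumption) in triplicate. Quantified by HPLC/MS/MS with d6-DB868 internal standard. Fitted to a one-enzyme (HLM) or two-enzyme (RLM) Michaelis–Menten model; Clint = Vmax/Km.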
For orientation: Liver microsomes are vesicles of endoplasmic reticulum, rich in cytochrome P450 enzymes.

The next series addresses T1, Cytochrome P450 1A2 (Homo sapiens, UniProt P05177).
T1 sequence (P05177 whole entry): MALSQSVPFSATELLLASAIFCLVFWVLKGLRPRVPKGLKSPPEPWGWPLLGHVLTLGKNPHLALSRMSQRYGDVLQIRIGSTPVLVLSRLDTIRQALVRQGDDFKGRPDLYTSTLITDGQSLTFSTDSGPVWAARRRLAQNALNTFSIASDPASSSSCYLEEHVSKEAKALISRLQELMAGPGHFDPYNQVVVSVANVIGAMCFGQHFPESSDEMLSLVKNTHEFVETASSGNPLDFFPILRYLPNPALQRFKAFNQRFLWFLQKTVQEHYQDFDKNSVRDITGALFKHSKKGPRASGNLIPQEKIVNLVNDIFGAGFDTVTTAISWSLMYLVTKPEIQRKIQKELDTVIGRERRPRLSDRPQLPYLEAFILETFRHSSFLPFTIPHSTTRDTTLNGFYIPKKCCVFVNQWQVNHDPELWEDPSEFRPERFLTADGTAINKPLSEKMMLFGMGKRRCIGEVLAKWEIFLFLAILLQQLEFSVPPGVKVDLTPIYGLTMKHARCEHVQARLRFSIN
Description: Prodrug conversion assessed as human recombinant CYP1A2-mediated (Z)-N'-hydroxy-6-(5-(5-((Z)-N'-methoxycarbamimidoyl)pyridin-2-yl)furan-2-yl) nicotinimidamide formation at 5 uM […] by HPLC-UV chromatogram. In kind it is ADME. The settings on record: recombinant enzyme, 3 h.

The next series deals with T2, Cytochrome P450 4F2 (Homo sapiens, UniProt P78329).
T2 sequence (P78329 whole entry): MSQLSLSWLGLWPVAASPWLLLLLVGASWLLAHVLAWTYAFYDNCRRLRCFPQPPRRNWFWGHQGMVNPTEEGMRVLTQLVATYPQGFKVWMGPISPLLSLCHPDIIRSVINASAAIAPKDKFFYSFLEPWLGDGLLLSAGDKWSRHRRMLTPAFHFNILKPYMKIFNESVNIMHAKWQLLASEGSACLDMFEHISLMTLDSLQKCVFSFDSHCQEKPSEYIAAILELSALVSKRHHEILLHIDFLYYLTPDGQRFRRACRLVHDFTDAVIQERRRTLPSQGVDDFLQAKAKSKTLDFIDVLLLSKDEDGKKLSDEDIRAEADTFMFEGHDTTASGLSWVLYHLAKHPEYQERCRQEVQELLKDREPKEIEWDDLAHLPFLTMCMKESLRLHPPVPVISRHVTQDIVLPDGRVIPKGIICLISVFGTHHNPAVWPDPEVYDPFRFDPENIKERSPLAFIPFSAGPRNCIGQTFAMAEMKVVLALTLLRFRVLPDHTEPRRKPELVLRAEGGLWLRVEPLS
Description: Prodrug conversion assessed as human recombinant CYP4F2-mediated (Z)-N'-hydroxy-6-(5-(5-((Z)-N'-methoxycarbamimidoyl)pyridin-2-yl)furan-2-yl) nicotinimidamide formation at 5 uM after 180 mins incubation by HPLC-UV chromatogram. It is filed as ADME. The settings on record: recombinant enzyme, 15 min, in the assay text read “15 mins” for “180 mins”. The gist of the method:
(§2)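 Insect-cell-expressed human or rat P450 (with NADPH-P450 reductase, some also with cytochrome b5) at 0.1 pmol/µL in 100 mM potassium phosphate pH 7.4 with 10 mM MgCl2. DB868 (for M1) or M1 (for M2) was added at 5 µM (0.5% DMSO) and started with 2 mM NADPH. Stopped after 15 min with ice-cold acetonitrile, then HPLC-UV. Duplicate incubations.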

For another series, the target named is T3, Cytochrome P450 2D26 (Rattus norvegicus, UniProt P10634).
T3 sequence (P10634 whole entry): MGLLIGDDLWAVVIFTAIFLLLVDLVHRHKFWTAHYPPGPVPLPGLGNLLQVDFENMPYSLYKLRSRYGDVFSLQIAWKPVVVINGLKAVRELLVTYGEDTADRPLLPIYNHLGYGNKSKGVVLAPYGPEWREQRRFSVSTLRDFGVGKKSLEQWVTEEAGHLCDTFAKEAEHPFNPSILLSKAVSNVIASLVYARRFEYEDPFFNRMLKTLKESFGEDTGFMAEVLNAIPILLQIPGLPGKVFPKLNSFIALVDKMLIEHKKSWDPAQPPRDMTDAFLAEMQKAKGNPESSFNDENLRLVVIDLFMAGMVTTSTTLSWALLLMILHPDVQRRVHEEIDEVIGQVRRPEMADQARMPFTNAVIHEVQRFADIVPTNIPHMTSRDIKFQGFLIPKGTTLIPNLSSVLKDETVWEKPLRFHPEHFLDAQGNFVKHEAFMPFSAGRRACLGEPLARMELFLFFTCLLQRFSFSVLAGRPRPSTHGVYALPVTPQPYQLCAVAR
Description: Prodrug conversion assessed as rat recombinant CYP2D2-mediated (Z)-N'-hydroxy-6-(5-(5-((Z)-N'-methoxycarbamimidoyl)pyridin-2-yl)furan-2-yl) nicotinimidamide formation at 5 uM after 180 mins incubation by HPLC-UV chromatogram. In kind it is ADME. The note with it: recombinant enzyme, 15 min, in the assay text read “15 mins” for “180 mins”. In a few lines:
as §2

Series [5] relates to Liver microsome. Description: Prodrug conversion in human liver microsomes assessed as depletion of compound at 10 uM after 180 mins incubation by HPLC-UV chromatography. In kind it is ADME. The settings on record: 3 h. The gist of the method: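 HLM or RLM (0.5 mg/mL) were incubated in triplicate in 100 mM phosphate pH 7.4 with 10 mM MgCl2 and an NADPH-regenerating system (1 mM NADP+, glucose 6-phosphate, G6PDH). DB868 was 10 µM. Sampled up to 180 min. Prodrug and metabolites were measured by HPLC-UV at 359 nm and expressed relative to initial prodrug; DB829 LLOQ 50 nM.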

For the compound `CO/N=C(\N)c1ccc(-c2ccc(-c3ccc(/C(N)=N/OC)cn3)o2)nc1.Cl`, the Drug metabolism result is on record as “metabolite_detected” in series [1]; “metabolite_detected” in series [2]; “metabolite_detected” on Cytochrome P450 1A2; “metabolite_detected” at Cytochrome P450 4F2; “metabolite_detected” on Cytochrome P450 2D26; 100% with Liver microsome [5]. Also, the “fold change (FC)” value in series [3] stood at 13. Besides, the CLint in the series with Liver microsome [4] came to 31 µL/min/mg.
